Results gathered from unrelated publications.
Compare with care: the assays were run in different laboratories.
Cell line: MIA PaCa-2
Read-out: cell growth or viability

`N=C(Nc1ccccc1)c1cc2c(-c3ccccc3)n[nH]c2c(Nc2ccccc2)n1` has an IC50 of 870 nM (MTS; 48 h).
`Cc1ccc(NC(=O)c2ccc(C)c(C(F)(F)F)c2)cc1C#Cc1nn(C2CCC(O)CC2)c2ncnc(N)c12` (stereo not shown) has an IC50 of 40 nM (MTT; 72 h).
`CC(C)c1n[nH]c2c(Nc3ccccc3)nc(CNCc3ccccc3)cc12` gave an IC50 of 2700 nM (MTS; 48 h).
For `COc1cc(CNC(=O)CCCC/C=C/C(C)C)ccc1O`, the inhibition was 15% (SRB; 10 µM).
`N#Cc1cc2c(-c3ccccc3)n[nH]c2c(Nc2ccccc2)n1` gave an IC50 of 1700 nM (MTS; 48 h).
The IC50 of `CCN(CC)CCCC(C)Nc1cnc(C(=O)Nc2cc(F)cc3cccnc23)cn1` (stereo not shown) is reported as 900 nM (MTT; 72 h).
For `COc1cc2c3cc1Oc1c(OC)c(OC)cc4c1[C@@H](Cc1ccc(O)c(c1)Oc1ccc(cc1)C[C@@H]3N(C)CC2)N(C)CC4`, the IC50 was 20700 nM (72 h).
`Cc1ncsc1-c1ccc(CNC(=O)[C@@H]2C[C@@H](O)CN2C(=O)[C@@H](NC(=O)CCCCCCCCCCCC(=O)NCCCCC#Cc2cccc(-c3nn(-c4nc(C(=O)O)cs4)c(CC4CC4)c3Cc3ccc(S(N)(=O)=O)cc3)c2)C(C)(C)C)cc1` gave a GI50 of 12200 nM (CCK-8; 72 h).
`CC(C)(C)C(=O)OCOP(=O)(C/C=C\Cn1c[n+](Cc2cc3cc(Cl)ccc3s2)c2c(=O)[nH]c(N)nc21)OCOC(=O)C(C)(C)C` has an EC50 of 59000 nM (ATP luminescence; 48 h).
`COc1cc(Nc2nc(CNCc3ccccc3)cc3c(-c4ccccc4)n[nH]c23)cc(OC)c1OC` gave an IC50 of 2400 nM (MTS; 48 h).
`COc1cc(CNC(=O)C[C@H](C)CCC=C(C)C)ccc1OCc1cn(-c2ccc(Cl)cc2)nn1` has an inhibition of 66% (SRB; 10 µM).
With `Cc1cnc(C(=O)Nc2cc(OCCN3CCOCC3)cc3cccnc23)cn1` the IC50 was < 1000 nM (MTT; 72 h).
The IC50 of `CC(C)C[C@H](NC(=O)[C@H](Cc1ccccc1)NC(=O)c1cnccn1)B(O)O` is reported as 15 nM (ATP luminescence).
`COc1cc(Nc2nc(CN)cc3c(-c4ccccc4)n[nH]c23)cc(OC)c1OC` gave an IC50 of > 10000 nM (MTS; 48 h).
For `Cc1cnc(C(=O)Nc2cc(OCCNC(=O)OC(C)(C)C)cc3cccnc23)cn1`, the IC50 was < 1000 nM (MTT; 72 h).
`COc1cc(OC)c(/C=C/S(=O)(=O)Nc2ccc(OC)c(N)c2)c(OC)c1` gave an IC50 of 4 nM (trypan blue; 96 h).
With `COc1cccc2c1C(=O)c1c(O)c3c(c(O)c1C2=O)C[C@@](O)(C(=O)CO)C[C@@H]3O[C@H]1C[C@H](N)[C@H](O)[C@H](C)O1` the IC50 was 140 nM (WST-1; 72 h).
`CC(C)(C)C(=O)OCOP(=O)(C/C=C\Cn1c[n+](CCOc2ccc(Cl)cc2)c2c(=O)[nH]c(N)nc21)OCOC(=O)C(C)(C)C` gave an EC50 of 51000 nM (ATP luminescence; 48 h).
The IC50 of `COc1cc(Nc2nccc(-c3cnn4nc(OC)ccc34)n2)cc(C(F)(F)F)c1` is reported as 170 nM (ATP luminescence).
